Source: PubChem BioAssay (several laboratories)
In the library only some 2.6% were active in any assay of this set; here they are far more common.
SENP6 inh: blocks the human protease SENP6; Recombinant SENP6 catalytic domain, aminoluciferin luminescence; actives 1.8% (n = 330,000); AID 2599; inhibition, % at 10 µM;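 active means inhibition above about 50% at the single tested dose, limit read from the data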
Platelet DG rel: modulates dense granule release in human platelets | human platelet-rich plasma, SFLLRN dense granule ATP release, luminescence | inhibition, %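 (compounds screened at 7.5 µM in platelet-rich plasma)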 | actives 0.22% (n = 300,000) | AID 1663;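 active means mean replicate score, as percent of positive control, at or above 50; inconclusive means mean below 50 but at least one replicate at or above 50; inactive means mean and every replicate below 50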
SENP8 block-1: blocks human SENP8 cleavage of Nedd8 substrate | inhibition, % at 20 µM | recombinant SENP8, Nedd8 substrate fluorescence | actives 0.64% (n = 360,000) | Q96LD8; in the data active means inhibition mostly above about 40%, no sharp cut-off; inactive means mostly below about 27%
Target sequence (Q96LD8 whole entry, looked up): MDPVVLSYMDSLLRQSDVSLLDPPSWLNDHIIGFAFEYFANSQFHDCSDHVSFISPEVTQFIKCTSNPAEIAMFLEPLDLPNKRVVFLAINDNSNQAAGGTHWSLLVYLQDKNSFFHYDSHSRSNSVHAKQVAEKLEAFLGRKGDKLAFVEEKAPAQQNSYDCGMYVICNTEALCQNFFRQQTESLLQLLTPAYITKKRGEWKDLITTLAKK
SENP7 block: blocks the human protease SENP7; Q9BQF6; recombinant SENP7, Z-RLRGG-aminoluciferin luminescence, 40 min; inhibition, % at 5 µM; actives 1.5% (n = 330,000); AID 434973;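 active means inhibition above about 50% at the single test dose, limit read from the data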
SENP1 FRET inh: inhibitors of human SENP1 SUMO protease catalytic domain; Q9P0U3; actives 0.21% (n = 360,000); recombinant SENP1 catalytic domain, CyPet-SUMO1-YPet FRET cleavage; inhibition, % at 10 µM; AID 624204;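 active means inhibition at least 30% at 10 µM, raw YFP signal under a set limit, fluorescence ratio 0.5 to 1.5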
Target sequence (Q9P0U3 419-644 limits assumed): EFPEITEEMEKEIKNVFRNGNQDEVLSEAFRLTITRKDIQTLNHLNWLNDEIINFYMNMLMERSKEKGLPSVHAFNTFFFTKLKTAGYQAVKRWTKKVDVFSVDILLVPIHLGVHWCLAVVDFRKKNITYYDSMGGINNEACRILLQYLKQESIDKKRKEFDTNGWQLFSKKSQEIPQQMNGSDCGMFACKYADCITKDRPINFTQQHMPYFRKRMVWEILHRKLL
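Assay system: hSENP1 catalytic domain, recombinant. Amount: SENP1 enzyme, 20 pM final. Schedule: 50 min reaction, RT, dark. Technique: FRET, CFP and YFP emission. Control set: no-enzyme wells low, DMSO-plus-enzyme wells high control.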
SENP8 block-2: inhibitors of human SENP8 protease. purified SENP8, Z-RLRGG-aminoluciferin cleavage, luminescence. inhibition, % at 10 µM. actives 1.2% (n = 330,000); in the data active means inhibition above about 50%
SENP8 conf: human SENP8 inhibition, confirmed. actives 40% (n = 6,200). shares compounds with SENP7 block. Recombinant SENP8, Z-RLRGG-aminoluciferin luminescence, 60 min. inhibition, % at 12.5 µM;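 active means mean inhibition across replicates above about 50%, limit read from the data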
SENP6 conf: confirmation of human SENP6 protease inhibitors; shares compounds with SENP7 block; recombinant SENP6, Z-RLRGG-aminoluciferin luminescence; inhibition, % at 12.5 µM; actives 58% (n = 6,200)
SENP7 conf: human SENP7 inhibition, confirmed; shares compounds with SENP7 block; recombinant SENP7, Z-RLRGG-aminoluciferin luminescence, 40 min; inhibition, % at 12.5 µM; actives 69% (n = 6,200); AID 488917
Casp3 select: selectivity test for SENP inhibitors: human caspase-3 inhibition. shares compounds with SENP7 block. purified caspase-3, Z-DEVD-aminoluciferin luminescence, 60 min. inhibition, % at 12.5 µM. actives 60% (n = 6,200). AID 488918;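 active means mean inhibition above about 50%, limit read from the data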
SENP luc ctr: luminescence interference (SENP counter-screen); shares compounds with SENP7 block; Pre-incubated SENP8/Z-RLRGG-aminoluciferin, luciferase luminescence interference; inhibition, % at 12.5 µM; actives 39% (n = 6,200);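 active means mean inhibition above about 50% when retested at one dose, limit read from the data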
Of the large screens only hits and unclear results are named; the others gave an inactive call (follow-up assays come after a bar, where shown).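 How the source made its calls, unless noted: active means mean inhibition above about 50% in the one-dose retest (limit read from the data); inactive means the rest.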

Clc1ccc(-c2nnc(-c3ccccc3Cl)o2)cc1	SENP6 inh 83.3, SENP7 block 86.9, SENP8 block-2 50.4 | SENP8 conf inactive | SENP6 conf inactive | SENP7 conf 52.2 | Casp3 select inactive | SENP luc ctr inactive
O=C(O)c1cc([N+](=O)[O-])ccc1Nc1ccccc1	none
CCN(C(=O)c1cc2c(=O)[nH]c3ccc(C)cc3c2s1)c1ccc(F)cc1	none
COc1ccc(NC(=O)O/N=C/c2c(C)nn(C(C)(C)C)c2C)cc1	none
O=C1c2cccc(O)c2C(=O)c2c(O)cc(CO)cc21	none (no result: SENP8 block-1, SENP1 FRET inh)
CC(=O)CC1c2ccccc2C=C(c2ccsc2)N1c1ccc(-c2cccs2)cc1 (stereo unspecified)	none (no result: SENP6 inh, Platelet DG rel, SENP7 block, SENP8 block-2)
Cc1ccccc1NC(=S)N1CCN(c2ccccc2Cl)CC1	none
Fc1c(F)c(F)c(SCn2cc(Br)cn2)c(F)c1F	none (no result: Platelet DG rel)
C/C(=N\OC(=O)NC(C)C)c1sc(-c2ccc(Cl)cc2)nc1C	SENP7 block 59 | SENP8 conf 53 | SENP6 conf 60 | SENP7 conf 84 | Casp3 select 74 | SENP luc ctr 51
N/C(=N\OC(=O)c1cccc(F)c1)c1ccccc1	SENP6 inh 90.9, SENP7 block 95.5, SENP8 block-2 77.1 | SENP8 conf 82.6 | SENP6 conf 84.7 | SENP7 conf 97.2 | Casp3 select 92.3 | SENP luc ctr 78.5
CCOC(=O)/C(=N\Nc1ncnc2ccccc12)c1ccc(OC)cc1	SENP6 inh 77, SENP7 block 65, SENP8 block-2 74 | SENP8 conf inactive | SENP6 conf 70 | SENP7 conf 90 | Casp3 select inactive | SENP luc ctr inactive
CC(C)(C)C(=O)CN1C(=O)NC(C)(Cc2ccc3c(c2)OCO3)C1=O (stereo unspecified)	none
O=C(c1cc(-c2ccccc2O)on1)N1CCCCCC1	none
O=C(O)Cn1c(CC(=O)N2CCCC2)nc2ccccc21	none
COc1ccc(NC(=O)CCC(=O)N2CCOCC2)c([N+](=O)[O-])c1	none
O=C1NC2NC(=O)N(C(Cc3ccccc3)C(=O)O)C2N1 (stereo unspecified)	SENP6 inh 60.2 | SENP8 conf inactive | SENP6 conf inactive | SENP7 conf inactive | Casp3 select inactive | SENP luc ctr inactive
COCC(=O)Nc1sc2c(c1C(=O)OC)CCCC2	none
Cc1ccc2nc(N3C(=O)CNC3=S)sc2c1	SENP6 inh 94, SENP7 block 89, SENP8 block-2 91 | SENP8 conf inactive | SENP6 conf 92 | SENP7 conf 100 | Casp3 select 95 | SENP luc ctr inactive
CC1CCc2nc(NC(=O)C3COc4ccccc4O3)sc2C1 (stereo unspecified)	SENP6 inh 75 | SENP8 conf 72 | SENP6 conf 72 | SENP7 conf 91 | Casp3 select 59 | SENP luc ctr inactive
C(=N\N=C\c1ccccc1)/c1ccccc1	SENP6 inh 83.0, SENP7 block 69.5, SENP8 block-2 65.1 | SENP8 conf inactive | SENP6 conf 66.9 | SENP7 conf 94.3 | Casp3 select 62.3 | SENP luc ctr inactive
Nn1c(-c2cccs2)nc2sc3c(c2c1=O)CCCC3	SENP6 inh 89.7, SENP7 block 58.8, SENP8 block-2 71.4 | SENP8 conf inactive | SENP6 conf 69.9 | SENP7 conf 90.1 | Casp3 select 60.1 | SENP luc ctr inactive
